Test results: ChEMBL document CHEMBL1926614, “Substituted thiazoles V. synthesis and antitumor activity of novel thiazolo[2,3-b]quinazoline and pyrido[4,3-d]thiazolo[3,2-a]pyrimidine analogues” (2012)

Legend:
Format in all cases: functional
U-251 = test: Growth inhibition of human U251 cells at 10 uM after 48 hrs by coulter counting; conditions: U-251, 48 h, read-out: GI
Outline: (§1)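 Single-dose screen in the NCI 60 human tumor cell line panel (nine subpanels). Compounds dissolved in DMSO and diluted in phosphate buffered saline, keeping final DMSO below 1%. Added in duplicate wells to cells at 6 × 10⁴ cells/ml. Controls held PBS and DMSO at matching dilutions. Incubated at 37 °C, humidified, 5% CO₂. Reported as percent growth of treated cells.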

MCF7 = test: Growth inhibition of human MCF7 cells at 10 uM after 48 hrs by coulter counting; conditions: MCF7, 48 h, read-out: GI
Outline: (§2)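 Single-dose primary screen across the full NCI 60-cell-line panel. Stocks were made in DMSO and diluted in PBS to a final DMSO below 1%. Cultures at 6 × 10⁴ cells/ml were run in duplicate wells alongside PBS/DMSO vehicle controls at 37 °C in humidified 5% CO₂. Data were expressed as percent growth of treated cells.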

CAKI-1 = test: Growth inhibition of human Caki1 cells at 10 uM after 48 hrs by coulter counting; conditions: CAKI-1, 48 h, read-out: GI; outline: as §2
SNB-75 = test: Growth inhibition of human SNB75 cells at 10 uM after 48 hrs by coulter counting; conditions: SNB-75, 48 h, read-out: GI; outline: as §2
HCC 2998 = test: Growth inhibition of human HCC2998 cells at 10 uM after 48 hrs by coulter counting; conditions: HCC 2998, 48 h, read-out: GI; outline: as §2
HT-29 = test: Growth inhibition of human HT-29 cells at 10 uM after 48 hrs by coulter counting; conditions: HT-29, 48 h, read-out: GI; outline: as §2
NCI-H460 = test: Growth inhibition of human NCI-H460 cells at 10 uM after 48 hrs by coulter counting; conditions: NCI-H460, 48 h, read-out: GI; outline: as §2
DU-145 = test: Growth inhibition of human DU145 cells at 10 uM after 48 hrs by coulter counting; conditions: DU-145, 48 h, read-out: GI; outline: as §2
SK-MEL-2 = test: Growth inhibition of human SK-MEL-2 cells at 10 uM after 48 hrs by coulter counting; conditions: SK-MEL-2, 48 h, read-out: GI; outline: as §2
NCI-H522 = test: Growth inhibition of human NCI-H522 cells at 10 uM after 48 hrs by coulter counting; conditions: NCI-H522, 48 h, read-out: GI; outline: as §2
MOLT-4 = test: Growth inhibition of human MOLT4 cells at 10 uM after 48 hrs by coulter counting; conditions: MOLT-4, 48 h, read-out: GI; outline: as §2
KM12 = test: Growth inhibition of human KM12 cells at 10 uM after 48 hrs by coulter counting; conditions: KM12, 48 h, read-out: GI; outline: as §2
A549 = test: Growth inhibition of human A549 cells at 10 uM after 48 hrs by coulter counting; conditions: A549, 48 h, read-out: GI; outline: as §2
SF-539 = test: Growth inhibition of human SF539 cells at 10 uM after 48 hrs by coulter counting; conditions: SF-539, 48 h, read-out: GI; outline: as §2
SK-MEL-28 = test: Growth inhibition of human SK-MEL-28 cells at 10 uM after 48 hrs by coulter counting; conditions: SK-MEL-28, 48 h, read-out: GI; outline: as §2
UO-31 = test: Growth inhibition of human UO31 cells at 10 uM after 48 hrs by coulter counting; conditions: UO-31, 48 h, read-out: GI; outline: as §1
SF-268 = test: Growth inhibition of human SF268 cells at 10 uM after 48 hrs by coulter counting; conditions: SF-268, 48 h, read-out: GI; outline: as §2
UACC-62 = test: Growth inhibition of human UACC62 cells at 10 uM after 48 hrs by coulter counting; conditions: UACC-62, 48 h, read-out: GI; outline: as §1
ACHN = test: Growth inhibition of human ACHN cells at 10 uM after 48 hrs by coulter counting; conditions: read-out: GI; outline: as §2
CCRF-CEM = test: Growth inhibition of human CCRF-CEM cells at 10 uM after 48 hrs by coulter counting; conditions: read-out: GI; outline: as §2
HL-60(TB) = test: Growth inhibition of human HL-60(TB) cells at 10 uM after 48 hrs by coulter counting; conditions: HL-60, 48 h, read-out: GI
Outline: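 Test compound was dissolved in DMSO and diluted in phosphate-buffered saline to a final DMSO level below 1%. Dilutions were plated in duplicate with cell culture at 6 × 10⁴ cells/ml. Vehicle controls held PBS and DMSO at matching dilutions. Incubation was at 37 °C, humidified, under 5% CO₂. Data were reported as percent growth of treated cells.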

NCI/ADR-RES = test: Growth inhibition of human NCI/ADR-RES cells at 10 uM after 48 hrs by coulter counting; conditions: read-out: GI; outline: as §2
T47D = test: Growth inhibition of human T47D cells at 10 uM after 48 hrs by coulter counting; conditions: read-out: GI; outline: as §1
NCI-H23 = test: Growth inhibition of human NCI-H23 cells at 10 uM after 48 hrs by coulter counting; conditions: NCI-H23, 48 h, read-out: GI; outline: as §2
NCI-H226 = test: Growth inhibition of human NCI-H226 cells at 10 uM after 48 hrs by coulter counting; conditions: NCI-H226, 48 h, read-out: GI; outline: as §2
UACC-257 = test: Growth inhibition of human UACC257 cells at 10 uM after 48 hrs by coulter counting; conditions: UACC-257, 48 h, read-out: GI; outline: as §1
HCT-116 = test: Growth inhibition of human HCT116 cells at 10 uM after 48 hrs by coulter counting; conditions: HCT-116, 48 h, read-out: GI; outline: as §2
SK-MEL-5 = test: Growth inhibition of human SK-MEL-5 cells at 10 uM after 48 hrs by coulter counting; conditions: SK-MEL-5, 48 h, read-out: GI; outline: as §2
MDA-MB-435 = test: Growth inhibition of human MDA-MB-435 cells at 10 uM after 48 hrs by coulter counting; conditions: MDA-MB-435, 48 h, read-out: GI; outline: as §2
LOX IMVI = test: Growth inhibition of human LOXIMVI cells at 10 uM after 48 hrs by coulter counting; conditions: read-out: GI; outline: as §2
EKVX = test: Growth inhibition of human EKVX cells at 10 uM after 48 hrs by coulter counting; conditions: read-out: GI; outline: as §2
RPMI-8226 = test: Growth inhibition of human RPMI8226 cells at 10 uM after 48 hrs by coulter counting; conditions: RPMI-8226, 48 h, read-out: GI; outline: as §2
SNB-19 = test: Growth inhibition of human SNB19 cells at 10 uM after 48 hrs by coulter counting; conditions: SNB-19, 48 h, read-out: GI; outline: as §2
SF-295 = test: Growth inhibition of human SF295 cells at 10 uM after 48 hrs by coulter counting; conditions: SF-295, 48 h, read-out: GI; outline: as §2
[1] = Growth inhibition of human NCI-322M cells at 10 uM after 48 hrs by coulter counting; conditions: read-out: GI; outline: as §2
M14 = test: Growth inhibition of human M14 cells at 10 uM after 48 hrs by coulter counting; conditions: M14, 48 h, read-out: GI; outline: as §2
A498 = test: Growth inhibition of human A498 cells at 10 uM after 48 hrs by coulter counting; conditions: A498, 48 h, read-out: GI; outline: as §2
OVCAR-4 = test: Growth inhibition of human OVCAR4 cells at 10 uM after 48 hrs by coulter counting; conditions: OVCAR-4, 48 h, read-out: GI; outline: as §2
IGROV-1 = test: Growth inhibition of human IGROV1 cells at 10 uM after 48 hrs by coulter counting; conditions: IGROV-1, 48 h, read-out: GI; outline: as §2
BT-549 = test: Growth inhibition of human BT549 cells at 10 uM after 48 hrs by coulter counting; conditions: BT-549, 48 h, read-out: GI; outline: as §2
K562 = test: Growth inhibition of human K562 cells at 10 uM after 48 hrs by coulter counting; conditions: K562, 48 h, read-out: GI; outline: as §2
HOP-62 = test: Growth inhibition of human HOP62 cells at 10 uM after 48 hrs by coulter counting; conditions: HOP-62, 48 h, read-out: GI; outline: as §2

Measured: inhibition of growth at 10 µM

CC1=CSC2=NC3=C(CCC/C3=C\c3ccccc3)C(c3ccccc3)N12 (stereo unspecified)
11.2%: NCI-H226
13.8%: K562
28.8%: UO-31
11.4%: CAKI-1
13.3%: SNB-75
> 10%: all other assays above

C1=CN2C(=NC3=C(CCC/C3=C\c3ccccc3)C2c2ccccc2)S1 (stereo unspecified)
21.4%: UO-31
> 10%: all other assays above

COc1ccc(/C=C2\CCCC3=C2N=C2SC=CN2C3c2ccc(OC)c(OC)c2)cc1OC (stereo unspecified)
27.9%: UO-31
16.4%: LOX IMVI
17.5%: HL-60(TB)
12.4%: SNB-75
10.3%: NCI-H522
10.5%: UACC-257
14.9%: HCC 2998
> 10%: all other assays above
